Results published in ChEMBL document CHEMBL3351951, “2-Octadecynoic acid as a dual life stage inhibitor of Plasmodium infections and plasmodial FAS-II enzymes” (Bioorg Med Chem Lett, 2014).
Values after ≈ are worked out from the molar mass of the structure shown. Active and inactive are the calls of the source. The rule behind the calls is not given here.

Key:
[1] = Cytotoxicity against human HuH7 cells assessed as cell viability by Alamar Blue assay; format: cell-based; conditions: huh-7
Procedure, shortened: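 Host-cell viability was measured in the same P. berghei-infected Huh7 wells. Cells were treated from 2 hpi, and Alamar Blue fluorescence was read at the time of infection analysis (48 hpi). Cell confluency is reported in arbitrary units.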

[2] = system: Plasmodium berghei; assay: Antimalarial activity against liver stage of Plasmodium berghei infected in human Huh7 cells assessed as reduction in parasite load treated after 2 hrs of infection for 46 hrs by luciferase assay; format: functional, organism-based; conditions: Huh-7, Liver
Procedure, shortened: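 Huh7 hepatoma cells infected with luciferase-expressing P. berghei sporozoites. Parasite load measured by luciferase signal at 44 hpi (48 hpi in the figure legend) and expressed as percent of control. IC50 is the average of at least two independent assays run in duplicate.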

[3] = Inhibition of Plasmodium falciparum FabI
Procedure, shortened: (§1)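 Recombinant P. falciparum FAS-II enzymes (FabI, FabZ, FabG) were assayed for inhibition. IC50 values (μg/ml) are the average of at least two independent assays run in duplicate.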

[4] = Inhibition of Plasmodium falciparum FabZ; procedure, shortened: as §1
[5] = Inhibition of Plasmodium falciparum FabG; procedure, shortened: as §1
[6] = species on record: Danio rerio; assay: Hepatotoxicity in zebrafish larvae during 3 to 6 days of post-fertilization; format: organism-based; conditions: in vivo
Procedure, shortened: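 Larvae with DsRed-fluorescent livers are exposed from 3 dpf for 3 days, at a range of concentrations up to each compound's maximum tolerated concentration. Vehicle is 1% DMSO, and paracetamol 300 μM is the positive control. At 6 dpf, livers are imaged and scored as normal, reduced fluorescence, reduced size, enlarged or absent.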

[7] = species on record: Danio rerio; assay: Hepatotoxicity in zebrafish larvae at 300 uM measured during 3 to 6 days of post-fertilization; format: organism-based; conditions: in vivo
Procedure, shortened: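 Larvae with DsRed-fluorescent livers were exposed from 3 to 6 dpf; vehicle was 1% DMSO. At 6 dpf, livers were photographed under a stereomicroscope and scored as normal, reduced fluorescence, reduced size, enlarged or absent. Paracetamol 300 μM served as the positive control.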

[8] = system: Plasmodium berghei; assay: Antimalarial activity against liver stage of GFP-expressing Plasmodium berghei infected in human Huh7 cells assessed as reduction in parasite load treated after 2 hrs of infection for 46 hrs by confocal microscopy; format: functional, organism-based; conditions: Huh-7
Procedure, shortened: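 Huh7 hepatoma cells infected with GFP-expressing P. berghei sporozoites. Treated at 2 hpi for 46 h at single fixed concentrations; vehicle DMSO 0.4%. Cells fixed in 4% PFA. Exo-erythrocytic forms immunolabelled with anti-PbHsp70 and an Alexa-488 secondary antibody; nuclei stained with Hoechst. Imaged by confocal microscopy.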

[9] = system: Plasmodium falciparum; assay: Antimalarial activity against blood stage of multidrug-resistant Plasmodium falciparum K1 after 72 hrs by [3H]hypoxanthine incorporation assay; format: functional, organism-based
Procedure, shortened: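 Blood-stage P. falciparum K1 growth is measured by 3H-hypoxanthine incorporation. IC50 is given in μg/ml as the mean of at least two independent assays, each run in duplicate.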

[10] = Critical micelle concentration of the compound in 1X phosphate-buffered saline containing rhodamine 6G at 2.5 x 10^-6 M by spectrophotometry; format: ADME; conditions: buffer
[11] = system: L6; assay: Cytotoxicity against rat L6 cells; format: cell-based

SMILES | IC50 [2] | IC50 [3] | IC50 [4] | IC50 [5] | MTD [6] | further results
CCCCCCCCCCCC#CC(=O)O | 2.87 µg/mL (≈ 12.8 µM) | 1.2 µg/mL (≈ 5.35 µM) | 3.5 µg/mL (≈ 15.6 µM) | 5.5 µg/mL (≈ 24.5 µM) | 1.2 µM | Activity [1]: Non-toxic
CCCCCCCCCCCCCCCC(=O)O [PALMITIC ACID] | > 25 µg/mL | > 100 µg/mL | > 100 µg/mL | > 100 µg/mL | 700 µM | 
CC(=O)Nc1ccc(O)cc1 [ACETAMINOPHEN] |  |  |  |  |  | Activity [7]: Toxic
CCCCCCCCCCCCCCCC#CC(=O)O | 0.34 µg/mL (≈ 1.21 µM) | 0.3 µg/mL (≈ 1.07 µM) | 0.28 µg/mL (≈ 0.998 µM) | 0.8 µg/mL (≈ 2.85 µM) | 1 µM | Activity [1]: Non-toxic; inhibition [8]: Active; IC50 [9]: 6 µg/mL (≈ 21.4 µM); CMC [10]: 50 µg/mL
COc1cc([C@@H]2c3cc4c(cc3[C@H](O)[C@H]3COC(=O)[C@H]23)OCO4)cc(OC)c1OC [PODOFILOX] |  |  |  |  |  | IC50 [11]: 0.02 µg/mL (≈ 0.0483 µM)
O=C(O[C@@H]1Cc2c(O)cc(O)cc2O[C@@H]1c1cc(O)c(O)c(O)c1)c1cc(O)c(O)c(O)c1 [EPIGALOCATECHIN GALLATE] |  |  | 0.03 µg/mL (≈ 0.0654 µM) | 0.2 µg/mL (≈ 0.436 µM) |  | 
Oc1cc(Cl)ccc1Oc1ccc(Cl)cc1Cl [TRICLOSAN] |  | 0.015 µg/mL (≈ 0.0518 µM) |  |  |  | 
